Consider 24 compounds from ChEMBL document CHEMBL1833930, “Synthesis and biological activities of triazole derivatives as inhibitors of InhA and antituberculosis agents” (2011).

Molecules are shown by their SMILES. Values after ≈ are worked out from the molar mass of the structure shown. Some results are limits rather than exact numbers.

What is called MIC is the lowest concentration that inhibits growth of the organism. The low end stands for inhibition by little substance, the high end for a need for much substance. Broadly, the inhibition is the change of the read-out against control, counted positive when it falls. A higher inhibition goes with a response far below the control.

The test system of assay [1] is Mycobacterium tuberculosis. Put plainly: Antimycobacterial activity against Mycobacterium tuberculosis H37Rv by twofold dilution method. Format: functional. The method in brief:
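Single colony inoculated into complete Middlebrook 7H9 and grown at 37 °C to exponential phase (~10⁸ CFU/mL, OD600 0.8–1.0). Diluted to ~10⁷ CFU/mL, then streaked onto plates with two-fold serial compound dilutions. MIC was the lowest concentration inhibiting growth. Three independent repeats.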

Assay [2] deals with T1, Enoyl-[acyl-carrier-protein] reductase [NADH] (Mycobacterium tuberculosis) (UniProt P9WGR1).
T1 sequence (whole entry): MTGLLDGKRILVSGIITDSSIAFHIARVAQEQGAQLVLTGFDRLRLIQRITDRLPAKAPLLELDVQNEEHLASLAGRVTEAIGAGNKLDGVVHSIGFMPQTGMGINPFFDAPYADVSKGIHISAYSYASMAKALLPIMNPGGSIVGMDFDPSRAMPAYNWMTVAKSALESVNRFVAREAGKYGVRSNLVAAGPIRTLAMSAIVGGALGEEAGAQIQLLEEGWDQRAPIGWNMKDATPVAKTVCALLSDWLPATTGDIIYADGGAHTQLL
As to the kind of experiment: Inhibition of Mycobacterium tuberculosis InhA expressed in Escherichia coli BL21 using trans-2-dodecenoyl-Coenzyme A as substrate at 50 uM by spectrophotometry. Summed up: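 Recombinant M. tuberculosis InhA was expressed in E. coli with 1 mM IPTG overnight at 20 °C. It was purified on Ni-NTA and desalted into 30 mM PIPES pH 6.8, 150 mM NaCl. Reactions ran in buffer at pH 6.8 with 150 mM NaCl. Controls were run identically without inhibitor.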

`CCCCCCCCn1cc(C(=O)Cc2ccc(Cl)cc2Cl)nn1` yielded an MIC in assay [1] of 27.2 µM (≈ 10 µg/mL).
The same measure, in the same setting: next, `Cc1cc(C)cc(Cn2cc(C(=O)Cc3ccc(Cl)cc3Cl)nn2)c1`: 267 µM (≈ 100 µg/mL); `CCCCCCCCn1cc(C(O)Cc2ccccc2)nn1` (racemic): 33.2 µM (≈ 10 µg/mL).
`Oc1cc(Cl)ccc1Oc1ccc(Cl)cc1Cl` [TRICLOSAN] came in with an MIC in assay [1] of 34.5 µM (≈ 9.99 µg/mL).
On the same count and under the same terms, for `O=C(Cc1ccc(Cl)cc1Cl)c1cn(Cc2ccc([N+](=O)[O-])cc2)nn1` the value was 256 µM (≈ 100 µg/mL).
`c1ccc(Cn2cc(-c3ccccc3)nn2)cc1` returned an MIC in assay [1] greater than 425 µM.
The compound `COc1cc(Cn2cc(C(=O)Cc3ccccc3)nn2)cc(OC)c1` showed an MIC in assay [1] greater than 296 µM.
Still for that read-out and setting: next, `O=C(Cc1ccccc1)c1cn(Cc2ccc([N+](=O)[O-])cc2)nn1`: 310 µM (≈ 100 µg/mL).
Turning to `CCCCCCCCCCCCn1cc(CCc2ccccc2)nn1`, the inhibition in assay [2] is 40%. The compound further came in with an MIC in assay [1] of no more than 5.9 µM.
On to `CCCCCCCCCn1cc(CCc2ccccc2)nn1`, for which, in assay [2], the inhibition is 58%. In assay [1], this compound gave a minimal inhibitory concentration (MIC) of 16.7 µM (≈ 5 µg/mL).
Taken in the same sequence, the figures for `O=C(Cc1ccccc1)c1cn(CC2CCCCC2)nn1` were 12% and 88.2 µM (≈ 25 µg/mL).
With `CCCCCCCCn1cc(C(O)Cc2ccc(Cl)cc2Cl)nn1` (racemic), in assay [1], the MIC turned out to be 67.5 µM (≈ 25 µg/mL).
The same measure, in the same setting: for `COc1cccc(Cn2cc(C(=O)Cc3ccc(Cl)cc3Cl)nn2)c1` the value was 13.3 µM (≈ 5 µg/mL).
In assay [2], `COc1cccc(Cn2cc(C(=O)Cc3ccccc3)nn2)c1` displayed an inhibition of 10%. The same compound had a minimal inhibitory concentration (MIC) in assay [1] of 81.3 µM (≈ 25 µg/mL).
In the case of `COc1cc(Cn2cc(C(=O)Cc3ccc(Cl)cc3Cl)nn2)cc(OC)c1`, in assay [1], the lowest concentration to inhibit growth (MIC) was 246 µM (≈ 100 µg/mL).
On to `c1ccc(CCc2cn(CC3CCCCC3)nn2)cc1`, for which, in assay [1], 186 µM (≈ 50 µg/mL) was the least that counted as inhibitory (MIC). This MIC and that of the compound before are within 1.5-fold of each other.
For the compound `Cc1cc(C)cc(Cn2cc(CCc3ccccc3)nn2)c1`, the inhibition in assay [2] was 11%. In assay [1], this compound registered an MIC of 34.3 µM (≈ 9.99 µg/mL).
Consider `O=C(Cc1ccc(Cl)cc1Cl)c1cn(Cc2ccccc2)nn1`, for which it took 289 µM (≈ 100 µg/mL) to inhibit growth in assay [1] (MIC).
`O=C(Cc1ccccc1)c1cn(Cc2ccccc2)nn1` gave an inhibition in assay [2] of 13%. Further, the MIC in assay [1] is 361 µM (≈ 100 µg/mL).
In assay [2], `Cc1cc(C)cc(Cn2cc(C(=O)Cc3ccccc3)nn2)c1` displayed an inhibition of 10%. In assay [1], this compound registered an MIC greater than 327 µM.
`c1ccc(Cc2cn(Cc3ccccc3)nn2)cc1` registered an MIC in assay [1] of 201 µM (≈ 50 µg/mL).
For `CCCCCCCCn1cc(C(=O)Cc2ccccc2)nn1`, in assay [2], the inhibition was 25%. The same compound returned an MIC in assay [1] of 83.5 µM (≈ 25 µg/mL).
Regarding `c1ccc(CCc2cn(Cc3ccccc3)nn2)cc1`, the inhibition in assay [2] was determined as 15%. Besides, the MIC in assay [1] stood at 94.9 µM (≈ 25 µg/mL).
Taken in the same sequence, the figures for `CCCCCCCCn1cc(CCc2ccccc2)nn1` were 46% and 35 µM (≈ 9.99 µg/mL).
